Activity calls are given as the source filed them. The calls are words filed in the database; no cut-off is given here.
Assays:
Format in all cases: functional
[1] = Antioxidant activity against pentose 2-deoxyribose oxidation at 250 uM after 60 mins by TBA method
Summary of the method: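 Deoxyribose assay in KH2PO4/KOH (10.0 mM, pH 7.4) with H2O2, EDTA, FeCl3 and ascorbic acid (each 100.0 µM) plus 2-deoxyribose (2.8 mM). Compound at final 37.5–250.0 µM, incubated at 37 °C for 1 h. TBA/TCA added, heated at 90 °C for 30 min, read at 532 nm. Result is percent antioxidant capacity versus blank. Triplicate.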

[2] = test system: Radical scavenging activity; assay: Antioxidant activity assessed as DPPH radical scavenging activity
Summary of the method: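 DPPH absorbance at 515 nm read at 30 min against a blank. Compounds tested at 37.5, 75, 125 and 250 µM in triplicate, with Trolox as standard. IC50 is the concentration giving 50% inhibition of absorbance, taken from the plotted curves.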

[3] = Antioxidant activity against bovine serum albumin oxidation after 60 mins
Summary of the method: (§1)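 BSA (10 mg/mL) oxidised with H2O2 (1.0 mM) and FeSO4 (0.5 mM) in the presence of sample; shaken 10 min, then TCA (10.0%) precipitation at 4 °C. Pellet derivatised with DNPH (10 mM) in 2 N HCl for 1 h at room temperature, reprecipitated with cold TCA, washed, and dissolved in 6 M guanidine-HCl (pH 6.5). Protein carbonyl formation was measured.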

[4] = Antioxidant activity against lipid peroxidation assessed as TBARS production using rape seed oil after 60 mins
Summary of the method: (§2)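 Rape seed oil emulsified with Tween-40 in Tris-HCl (0.2 M, pH 7.4). Test compound added at final 37.5, 75.0, 125.0 or 250.0 µM, then tubes held in a boiling water bath for 30 min. Absorbance read at 532 nm. Lipid peroxidation inhibition is given as percent versus a blank without compound. Triplicate.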

[5] = Antioxidant activity against bovine serum albumin oxidation at 37.5 uM after 60 mins; summary of the method: as §1
[6] = Antioxidant activity against lipid peroxidation assessed as TBARS production using rape seed oil at 250 uM after 60 mins; summary of the method: as §2

Row | SMILES | inhibition [1] | IC50 [2] | Activity [3] | Activity [4] | inhibition [5] | inhibition [6]
1 | CC1(C)CCC[C@@]2(C)C1=C(O)C(=O)c1c2c(O)c2oc(CO)cc2c1O | 50% | 120 µM | Dose-dependent effect | Dose-dependent effect |  | 
2 | C[C@]12CC[C@H]3C[C@@]3(C)C1=C(O)C(=O)c1c2c(O)c2oc(CO)cc2c1O | inactive | 101 µM | Dose-dependent effect | Dose-dependent effect |  | 
3 | C[C@H]1Cc2c(O)c3c(c(O)c2O1)[C@@]1(C)CC[C@H]2C[C@@]2(C)[C@@H]1CC3=O [TEUVINCENONE D] | 50% | 111 µM | Dose-dependent effect | Dose-dependent effect |  | 
4 | Cc1cc2c(O)c3c(c(O)c2o1)[C@@]1(C)CCCC(C)(C)C1=C(O)C3=O | inactive | 76 µM | Dose-dependent effect | Dose-dependent effect |  | 
5 | C[C@H]1Cc2c(O)c3c(c(O)c2O1)[C@@]1(C)CCCC(C)(C)C1=C(O)C3=O [TEUVINCENONE B] | 50% | 55 µM | Dose-dependent effect | Dose-dependent effect |  | 
6 | C[C@H]1Cc2c(O)c3c(c(O)c2O1)[C@@]1(C)CC[C@H]2C[C@@]2(C)C1=C(O)C3=O [TEUVINCENONE C] | 50% | 97 µM | Dose-dependent effect | Dose-dependent effect |  | 
7 | Cc1cc2c(O)c3c(c(O)c2o1)[C@@]1(C)CC[C@H]2C[C@@]2(C)[C@@H]1CC3=O | 50% | 130 µM | Dose-dependent effect | Dose-dependent effect |  | 
8 | Cc1cc2c(O)c3c(c(O)c2o1)[C@@]1(C)CC[C@H]2C[C@@]2(C)C1=C(O)C3=O | inactive | 55 µM | Dose-dependent effect | Dose-dependent effect | 31% | 76.9%
9 | C[C@@H]1Oc2c(O)c3c(c(O)c2[C@H]1O)C(=O)C(O)=C1C(C)(C)CCC[C@@]13C | 50% | 71 µM | Dose-dependent effect | Dose-dependent effect |  | 
10 | Cc1cc2c(O)c3c(c(O)c2o1)[C@@]1(C)CCC(=O)C(C)(C)C1=C(O)C3=O | 50% | 64 µM | Dose-dependent effect | Dose-dependent effect |  | 
11 | Cc1c(C)c2c(c(C)c1O)CCC(C)(C(=O)O)O2 (stereo not given) [TROLOX] |  | 24 µM |  |  |  | 
12 | CC1(C)CCC[C@@]2(C)C1=C(O)C(=O)c1c(O)c3c(c(O)c12)O[C@@H](CO)C3 [VILLOSIN C] | 50% | 86 µM | Dose-dependent effect | Dose-dependent effect |  | 
13 | C[C@H]1Cc2c(O)c3c(c(O)c2O1)[C@@]1(C)CCC(=O)C(C)(C)C1=C(O)C3=O [TEUVINCENONE A] | 50% | 63 µM | Dose-dependent effect | Dose-dependent effect |  | 
14 | C[C@@H]1Oc2c(O)c3c(c(O)c2[C@H]1O)C(=O)C(O)=C1[C@]3(C)CC[C@H]2C[C@@]12C | 50% | 84 µM | Dose-dependent effect | Dose-dependent effect |  | 
